In ChEMBL document CHEMBL1140069, “In vitro antifungal activity of polyfunctionalized 2-(hetero)arylquinolines prepared through imino Diels-Alder reactions” (2008) one finds MIC data, which are given here for three compounds.

Holding throughout (type): functional
The subject of test [1] is Trichophyton rubrum. In words: Antifungal activity against Trichophyton rubrum C137 isolate. Particulars: read-out: MIC100.
A further test concerns Nannizzia gypsea. As to the kind of experiment: Antifungal activity against Microsporum gypseum C115 after 48 hrs by broth microdilution technique. In a few lines:
(§1)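 CLSI broth microdilution: M-27 A2 for yeasts and M-38 A for filamentous fungi. Medium is RPMI-1640 buffered to pH 7.0 with MOPS. Compound is diluted twofold from 250 to 0.98, final DMSO ≤2%. Inoculum is 1–5 × 10³ CFU/mL. Plates are incubated at 35 °C in a moist, dark chamber and read visually at 48 h. MIC100 is the lowest concentration giving total growth inhibition versus drug-free control.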
For orientation: Broth dilution looks for growth in wells or tubes with falling amounts of substance.

The subject of test [2] is Trichophyton rubrum. As to the kind of experiment: Antifungal activity against Trichophyton rubrum C133 isolate. Particulars: read-out: MIC100.
In test [3] the test system is Trichophyton rubrum. As to the kind of experiment: Antifungal activity against Trichophyton rubrum C136 isolate. Particulars: read-out: MIC100.
The subject of test [4] is Trichophyton mentagrophytes. In words: Antifungal activity against Trichophyton mentagrophytes C132 isolate. Particulars: read-out: MIC100.
Test [5] relates to Trichophyton mentagrophytes. In words: Antifungal activity against Trichophyton mentagrophytes C131 isolate. Particulars: read-out: MIC100.
For test [6], the system named is Trichophyton mentagrophytes. As to the kind of experiment: Antifungal activity against Trichophyton mentagrophytes ATCC 9972 after 48 hrs by broth microdilution technique. Particulars: ATCC 9972, 48 h. In a few lines:
as §1

Test [7] concerns Trichophyton rubrum. In words: Antifungal activity against Trichophyton rubrum C135 isolate. Particulars: read-out: MIC100.
For another test, the system named is Aspergillus flavus. As to the kind of experiment: Antifungal activity against Aspergillus flavus ATCC 9170 after 48 hrs by broth microdilution technique. Particulars: ATCC 9170, 48 h. In a few lines:
as §1

Test [8] deals with Trichophyton mentagrophytes. As to the kind of experiment: Antifungal activity against Trichophyton mentagrophytes C943 isolate. Particulars: read-out: MIC100.
The test system of test [9] is Trichophyton rubrum. In words: Antifungal activity against Trichophyton rubrum C110 after 48 hrs by broth microdilution technique. In a few lines:
as §1

The subject of the next test is Aspergillus niger. As to the kind of experiment: Antifungal activity against Aspergillus niger ATCC 9029 after 48 hrs by broth microdilution technique. Particulars: ATCC 9029, 48 h. In a few lines:
as §1

The next test relates to Saccharomyces cerevisiae. In words: Antifungal activity against Saccharomyces cerevisiae ATCC 9763 after 48 hrs by broth microdilution technique. Particulars: ATCC 9763, 48 h. In a few lines: as §1
The test system of another test is Cryptococcus neoformans. In words: Antifungal activity against Cryptococcus neoformans ATCC 32264 after 48 hrs by broth microdilution technique. Particulars: ATCC 32264, 48 h. In a few lines:
as §1

The test system of the next test is Aspergillus fumigatus. As to the kind of experiment: Antifungal activity against Aspergillus fumigatus ATTC 26934 after 48 hrs by broth microdilution technique. In a few lines:
as §1

In test [10] the test system is Trichophyton mentagrophytes. As to the kind of experiment: Antifungal activity against Trichophyton mentagrophytes C364 isolate. Particulars: read-out: MIC100.
For test [11], the system named is Trichophyton mentagrophytes. In words: Antifungal activity against Trichophyton mentagrophytes C539 isolate. Particulars: read-out: MIC100.
For a further test, the system named is Candida albicans. As to the kind of experiment: Antifungal activity against Candida albicans ATCC 10231 after 48 hrs by broth microdilution technique. Particulars: ATCC 10231, 48 h. In a few lines: as §1

≈ marks a conversion by molar mass, not a printed value.

As for `Cc1cc(-c2ccncc2)nc2c(C(C)C)cccc12`, the MIC was found to be 7.8 µg/mL (≈ 29.7 µM) with Trichophyton rubrum [1]; 12.5 µg/mL (≈ 47.6 µM) in the test with Nannizzia gypsea; 15.6 µg/mL (≈ 59.5 µM) with Trichophyton rubrum [2]; 7.8 µg/mL (≈ 29.7 µM) in the test on Trichophyton rubrum [3]; 7.8 µg/mL (≈ 29.7 µM) in [4]; 15.6 µg/mL (≈ 59.5 µM) in [5]. The MIC in [6] is 12.5 µg/mL (≈ 47.6 µM); in the test with Trichophyton rubrum [7] it was 7.8 µg/mL (≈ 29.7 µM); in the test on Aspergillus flavus, above 250 µg/mL; in [8] it was 7.8 µg/mL (≈ 29.7 µM); in the test with Trichophyton rubrum [9] (read-out: MIC) it was 12.5 µg/mL (≈ 47.6 µM); with Trichophyton rubrum [9] (read-out: MIC100), 7.8 µg/mL (≈ 29.7 µM). Moreover, the MIC in the test on Aspergillus niger is above 250 µg/mL; in the test with Saccharomyces cerevisiae, above 250 µg/mL; in the test on Cryptococcus neoformans, above 250 µg/mL; in the test with Aspergillus fumigatus, above 250 µg/mL; in test [10] it was 7.8 µg/mL (≈ 29.7 µM); in [11], 7.8 µg/mL (≈ 29.7 µM). Moreover, the MIC against Candida albicans was above 250 µg/mL.
Regarding `Cc1cc(-c2cccnc2)nc2ccc(Br)cc12`, the MIC was 12.5 µg/mL (≈ 41.8 µM) with Nannizzia gypsea; 12.5 µg/mL (≈ 41.8 µM) in [6]; above 250 µg/mL against Aspergillus flavus; 12.5 µg/mL (≈ 41.8 µM) in the test on Trichophyton rubrum [9] (read-out: MIC); above 250 µg/mL with Aspergillus niger; above 250 µg/mL in the test on Saccharomyces cerevisiae. Moreover, the MIC with Cryptococcus neoformans is 250 µg/mL (≈ 836 µM); against Aspergillus fumigatus, above 250 µg/mL; against Candida albicans, above 250 µg/mL.
Take `Cc1ccc2nc(-c3ccccc3)ccc2c1`: the MIC was 250 µg/mL (≈ 1140 µM) in the test with Nannizzia gypsea; 250 µg/mL (≈ 1140 µM) in test [6]; above 250 µg/mL with Aspergillus flavus; 250 µg/mL (≈ 1140 µM) in the test with Trichophyton rubrum [9] (read-out: MIC); above 250 µg/mL in the test on Aspergillus niger; above 250 µg/mL against Saccharomyces cerevisiae. Further, the MIC was 250 µg/mL (≈ 1140 µM) with Cryptococcus neoformans, above 250 µg/mL in the test with Aspergillus fumigatus and above 250 µg/mL against Candida albicans.
